Data as given in ChEMBL document CHEMBL1137651 (Antimicrob Agents Chemother, 2007).

Assays:
Type in all cases: functional
[1] = system: Mycobacterium tuberculosis; experiment: Antimycobacterial activity against drug-resistant Mycobacterium tuberculosis H37Rv ATCC 2517-infected hollow fiber system based in vitro pharmacokinetic-pharmacodynamic tuberculosis model assessed as rate constant for maximal bacterial growth
[2] = system: Mycobacterium tuberculosis; experiment: Antimycobacterial activity against drug-resistant Mycobacterium tuberculosis H37Rv ATCC 2517-infected hollow fiber system based in vitro pharmacokinetic-pharmacodynamic tuberculosis model assessed as concentration needed to achieve 50% effect on maximal growth rate
[3] = system: Mycobacterium tuberculosis; experiment: Antimycobacterial activity against drug-resistant Mycobacterium tuberculosis H37Rv ATCC 2517-infected hollow fiber system based in vitro pharmacokinetic-pharmacodynamic tuberculosis model assessed as sigmoidicity constant for drug effect on microbial growth
[4] = system: Mycobacterium tuberculosis; experiment: Antimycobacterial activity against drug-resistant Mycobacterium tuberculosis H37Rv ATCC 2517-infected hollow fiber system based in vitro pharmacokinetic-pharmacodynamic tuberculosis model assessed as rate constant for maximal bacterial kill
[5] = system: Mycobacterium tuberculosis; experiment: Antimycobacterial activity against drug-resistant Mycobacterium tuberculosis H37Rv ATCC 2517-infected hollow fiber system based in vitro pharmacokinetic-pharmacodynamic tuberculosis model assessed as concentration needed to achieve 50% maximal killing rate
Method in brief: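 Hollow-fibre system at 37°C under 5% CO2, preconditioned with drug for 3 days. Log-phase bacilli (10 ml of 10^6 CFU/ml) went into the peripheral compartment. […] Drug levels were checked centrally. Peripheral samples were taken daily for 7 days, washed twice in saline and plated on 7H10 agar for CFU.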

[6] = system: Mycobacterium tuberculosis; experiment: Antimycobacterial activity against drug-resistant Mycobacterium tuberculosis H37Rv ATCC 2517-infected hollow fiber system based in vitro pharmacokinetic-pharmacodynamic tuberculosis model assessed as sigmoidicity constant for microbial killing

`CO[C@H]1/C=C/O[C@@]2(C)Oc3c(C)c(O)c4c(O)c(c(/C=N/N5CCN(C)CC5)c(O)c4c3C2=O)NC(=O)/C(C)=C\C=C\[C@H](C)[C@H](O)[C@@H](C)[C@@H](O)[C@@H](C)[C@H](OC(C)=O)[C@@H]1C` [RIFAMPIN] gave a Kgmax [1] of 6.195 ×10⁻³ log10CFU/ml/hr, a C50g [2] of 2.019 mg/L and a Hg [3] of 4.542. The Kkmax [4] was 29.379 ×10⁻³ log10CFU/ml/hr, the C50k [5] was 22.405 mg/L and the Hk [6] was 45.326.
